Measured values from ChEMBL document CHEMBL4007444, “Development of New Benzenesulfonamides As Potent and Selective Nav1.7 Inhibitors for the Treatment of Pain” (J Med Chem, 2017).
Calls of active or inactive are those of the source. No cut-off for these calls is given here.

Assays:
Cytochrome P450 3A4 = Cytochrome P450 3A4 (Homo sapiens, UniProt P08684); test: Inhibition of human CYP3A4 assessed as inhibition of dealkylation
[1] = target: T1, Sodium channel protein type 9 subunit alpha (Mus musculus, UniProt Q62205); test: Inhibition of recombinant mouse Nav1.7 expressed in HEK293 cells assessed as reduction in peak inward current at -70 mV holding potential measured after 600 secs by manual patch clamp electrophysiology assay; type: cell-based
Procedure, shortened: (§1)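 Whole-cell manual patch clamp of HEK293 cells stably expressing recombinant Nav1.7, holding potential -70 mV (partially inactivated state). Pipette solution (mM): 50 CsCl, 90 CsF, 10 NaF, 2 MgCl2, 10 EGTA, 10 HEPES, pH 7.2; electrode resistance 1-4 MOhm. Percent inhibition of peak inward current; IC50 from a Hill fit to the averaged data; mean ± SEM.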

[2] = target: T2, Sodium channel protein type 9 subunit alpha (Homo sapiens, UniProt Q15858); test: Inhibition of recombinant human Nav1.7 expressed in HEK293 cells assessed as reduction in peak inward current at -60 mV holding potential measured after 600 secs by IonWorks Barracuda patch-clamp assay; type: cell-based
T2 sequence (Q15858 whole entry): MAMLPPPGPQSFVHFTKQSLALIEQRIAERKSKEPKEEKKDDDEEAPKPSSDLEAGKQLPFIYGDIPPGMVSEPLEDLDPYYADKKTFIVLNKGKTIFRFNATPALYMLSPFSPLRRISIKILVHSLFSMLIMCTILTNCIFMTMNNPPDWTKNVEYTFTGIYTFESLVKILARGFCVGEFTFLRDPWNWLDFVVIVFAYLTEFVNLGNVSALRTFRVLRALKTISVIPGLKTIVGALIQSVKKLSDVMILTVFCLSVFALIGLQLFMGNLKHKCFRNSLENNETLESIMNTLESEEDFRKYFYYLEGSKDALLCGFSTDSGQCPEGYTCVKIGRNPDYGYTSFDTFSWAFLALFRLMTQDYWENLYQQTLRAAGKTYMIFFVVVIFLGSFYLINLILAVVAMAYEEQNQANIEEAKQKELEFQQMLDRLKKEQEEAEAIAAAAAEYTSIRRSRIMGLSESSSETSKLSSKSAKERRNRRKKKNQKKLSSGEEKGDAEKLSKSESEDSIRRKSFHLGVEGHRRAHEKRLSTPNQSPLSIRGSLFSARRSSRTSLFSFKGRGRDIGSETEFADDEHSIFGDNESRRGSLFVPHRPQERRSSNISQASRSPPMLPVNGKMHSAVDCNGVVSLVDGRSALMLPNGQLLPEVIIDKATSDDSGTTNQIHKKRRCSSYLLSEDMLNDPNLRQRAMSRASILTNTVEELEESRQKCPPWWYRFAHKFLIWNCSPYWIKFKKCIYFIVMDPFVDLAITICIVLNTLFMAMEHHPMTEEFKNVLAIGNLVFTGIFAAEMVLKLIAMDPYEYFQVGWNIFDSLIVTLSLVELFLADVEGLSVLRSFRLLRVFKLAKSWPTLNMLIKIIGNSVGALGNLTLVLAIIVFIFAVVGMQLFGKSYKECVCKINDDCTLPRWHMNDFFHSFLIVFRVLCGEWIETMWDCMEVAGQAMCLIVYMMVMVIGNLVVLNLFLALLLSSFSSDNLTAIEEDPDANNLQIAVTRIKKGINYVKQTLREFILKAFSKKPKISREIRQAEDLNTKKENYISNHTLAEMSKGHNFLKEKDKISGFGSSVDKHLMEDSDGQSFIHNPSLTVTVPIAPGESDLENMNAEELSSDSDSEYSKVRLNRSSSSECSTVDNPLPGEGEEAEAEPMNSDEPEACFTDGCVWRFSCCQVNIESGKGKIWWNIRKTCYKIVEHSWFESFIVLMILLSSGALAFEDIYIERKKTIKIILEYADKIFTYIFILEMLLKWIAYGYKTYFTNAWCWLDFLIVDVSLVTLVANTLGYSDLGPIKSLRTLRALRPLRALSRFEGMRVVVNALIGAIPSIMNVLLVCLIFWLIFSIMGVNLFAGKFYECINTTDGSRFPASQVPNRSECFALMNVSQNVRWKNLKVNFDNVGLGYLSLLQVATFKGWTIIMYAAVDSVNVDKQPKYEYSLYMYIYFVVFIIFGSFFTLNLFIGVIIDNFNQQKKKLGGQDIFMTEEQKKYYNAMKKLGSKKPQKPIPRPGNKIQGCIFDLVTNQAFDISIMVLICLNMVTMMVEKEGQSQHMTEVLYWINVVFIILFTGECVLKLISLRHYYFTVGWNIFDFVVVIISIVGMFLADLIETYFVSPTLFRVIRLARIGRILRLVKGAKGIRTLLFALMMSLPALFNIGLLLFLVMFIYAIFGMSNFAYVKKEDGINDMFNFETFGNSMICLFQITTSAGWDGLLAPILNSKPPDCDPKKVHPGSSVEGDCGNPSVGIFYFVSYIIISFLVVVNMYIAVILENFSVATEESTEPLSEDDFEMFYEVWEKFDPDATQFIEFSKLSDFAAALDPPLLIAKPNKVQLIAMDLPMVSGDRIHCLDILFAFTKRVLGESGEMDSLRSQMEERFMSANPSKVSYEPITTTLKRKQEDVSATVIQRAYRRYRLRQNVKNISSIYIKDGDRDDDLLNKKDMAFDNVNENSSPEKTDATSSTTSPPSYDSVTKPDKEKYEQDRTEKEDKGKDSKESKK
Procedure, shortened: (§2)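 HEK293 cells expressing the channel, measured by population patch clamp on IonWorks Barracuda. Internal: K-gluconate/KCl, pH 7.2. Compound incubated 600 s between pre- and post-compound reads. Nav1.7: held at -60 mV, 300 ms at -100 mV, then 20 ms test pulse to -20 mV. Nav1.5: held at -40/-50 mV, 300 ms at -100 mV, then step to -10 mV to inactivate.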

[3] = Apparent permeability of the compound at pH 5.5 by PAMPA assay; type: physicochemical
[4] = Fraction unbound in CD-1 mouse plasma; type: ADME, cell-free
[5] = Apparent permeability of the compound at pH 7.4 by PAMPA assay; type: physicochemical
[6] = target: T2, Sodium channel protein type 9 subunit alpha; test: Inhibition of recombinant human Nav1.7 expressed in HEK293 cells assessed as reduction in peak inward current at -70 mV holding potential measured after 600 secs by manual patch clamp electrophysiology assay; type: cell-based
Procedure, shortened: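 Whole-cell manual patch clamp of HEK293 cells stably expressing recombinant human Nav1.7, held at -70 mV (partially inactivated state). The pipette solution (mM) was 50 CsCl, 90 CsF, 10 NaF, 2 MgCl₂, 10 EGTA and 10 HEPES, pH 7.2, with electrodes of 1-4 MOhm. Percent inhibition of peak inward current was calculated, and IC50 came from a Hill fit to averaged percent inhibition (mean ± S.E.M.).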

Plasma [7] = test: Free plasma concentration in CD-1 mouse at 30 mg/kg, po measured 75 mins post dosage; type: ADME, organism-based; details: in vivo, 1.25 h
[8] = target: Sodium channel protein type 5 subunit alpha (Homo sapiens, UniProt Q14524); test: Inhibition of recombinant human Nav1.5 expressed in HEK293 cells assessed as reduction in peak inward current at -50 mV holding potential measured after 600 secs by IonWorks Barracuda patch-clamp assay; type: cell-based
Sodium channel protein type 5 subunit alpha, sequence (Q14524 whole entry): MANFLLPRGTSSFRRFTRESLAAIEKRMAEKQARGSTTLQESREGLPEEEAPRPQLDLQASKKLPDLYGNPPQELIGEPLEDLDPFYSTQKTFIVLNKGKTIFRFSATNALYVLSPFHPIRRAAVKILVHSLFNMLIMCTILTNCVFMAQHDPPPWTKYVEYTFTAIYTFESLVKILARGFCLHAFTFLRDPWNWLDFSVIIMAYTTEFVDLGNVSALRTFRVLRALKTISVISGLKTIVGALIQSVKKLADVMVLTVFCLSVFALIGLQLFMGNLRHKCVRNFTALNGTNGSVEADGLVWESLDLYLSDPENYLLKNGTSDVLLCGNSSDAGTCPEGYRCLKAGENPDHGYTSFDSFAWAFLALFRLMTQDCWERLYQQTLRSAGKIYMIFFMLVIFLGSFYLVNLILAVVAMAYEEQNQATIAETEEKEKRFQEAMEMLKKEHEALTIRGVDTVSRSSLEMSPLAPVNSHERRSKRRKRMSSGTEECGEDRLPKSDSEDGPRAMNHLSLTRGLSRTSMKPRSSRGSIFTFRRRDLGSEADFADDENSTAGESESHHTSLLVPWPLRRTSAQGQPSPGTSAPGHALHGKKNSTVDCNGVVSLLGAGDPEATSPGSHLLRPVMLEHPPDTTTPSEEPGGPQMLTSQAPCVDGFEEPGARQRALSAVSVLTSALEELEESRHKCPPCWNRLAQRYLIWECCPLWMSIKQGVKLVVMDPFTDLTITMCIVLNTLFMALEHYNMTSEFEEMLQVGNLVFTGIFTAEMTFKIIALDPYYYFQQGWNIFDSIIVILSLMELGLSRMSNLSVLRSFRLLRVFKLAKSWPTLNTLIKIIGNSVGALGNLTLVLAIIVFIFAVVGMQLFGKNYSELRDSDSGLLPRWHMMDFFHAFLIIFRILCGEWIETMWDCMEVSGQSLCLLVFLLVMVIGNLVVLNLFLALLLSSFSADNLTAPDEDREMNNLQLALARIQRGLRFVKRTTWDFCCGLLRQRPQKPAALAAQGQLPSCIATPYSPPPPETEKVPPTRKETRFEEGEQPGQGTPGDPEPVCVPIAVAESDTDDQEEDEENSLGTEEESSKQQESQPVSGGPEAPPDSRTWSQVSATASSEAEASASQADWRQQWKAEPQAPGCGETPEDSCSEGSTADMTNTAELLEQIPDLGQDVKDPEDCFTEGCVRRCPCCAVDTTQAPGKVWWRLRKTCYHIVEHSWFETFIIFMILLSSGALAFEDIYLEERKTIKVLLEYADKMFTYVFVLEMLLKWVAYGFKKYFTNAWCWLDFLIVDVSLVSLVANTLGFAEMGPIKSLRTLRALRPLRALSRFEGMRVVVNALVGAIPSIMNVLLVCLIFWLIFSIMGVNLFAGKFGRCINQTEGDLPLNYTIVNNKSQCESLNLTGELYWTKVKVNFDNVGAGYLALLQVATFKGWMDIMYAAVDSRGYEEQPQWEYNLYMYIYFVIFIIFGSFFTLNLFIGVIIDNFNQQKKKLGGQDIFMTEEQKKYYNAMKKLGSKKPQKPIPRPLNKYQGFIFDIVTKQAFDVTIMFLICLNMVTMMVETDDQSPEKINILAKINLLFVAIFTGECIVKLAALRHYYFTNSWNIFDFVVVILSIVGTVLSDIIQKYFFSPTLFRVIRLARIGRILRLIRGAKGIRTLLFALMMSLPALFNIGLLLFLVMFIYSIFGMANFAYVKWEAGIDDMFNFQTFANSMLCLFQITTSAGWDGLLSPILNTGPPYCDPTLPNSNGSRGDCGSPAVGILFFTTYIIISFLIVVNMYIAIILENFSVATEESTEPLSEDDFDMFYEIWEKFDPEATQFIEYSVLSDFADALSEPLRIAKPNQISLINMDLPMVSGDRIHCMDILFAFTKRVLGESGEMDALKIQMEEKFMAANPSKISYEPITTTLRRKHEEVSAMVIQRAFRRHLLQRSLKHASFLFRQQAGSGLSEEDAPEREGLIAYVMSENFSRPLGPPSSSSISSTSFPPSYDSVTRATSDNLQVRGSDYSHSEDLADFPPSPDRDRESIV
Procedure, shortened: as §2, with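 “Barracuda. External solution (mM): 137 NaCl, 4 KCl, 1 MgCl2, 1.8 CaCl2, 10 HEPES, 10 glucose, pH 7.4.” for “Barracuda.”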

[9] = Plasma concentration in CD-1 mouse at 30 mg/kg, po measured 75 mins post dosage; type: ADME, organism-based
[10] = Drug uptake in CD-1 mouse DRG neurons at 30 mg/kg, po measured 75 mins post dosage; type: ADME, organism-based, DRG neuron; details: read-out: Drug uptake
Mus musculus [11] = test: Antinociceptive activity in CD-1 mouse assessed as reduction in formalin-stimulated paw flinching at 30 mg/kg, po administered 30 mins prior to formalin challenge measured up to 45 mins; type: functional, organism-based
Procedure, shortened: (§3)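 Male CD1 mice, oral dosing (10 mL/kg) of compound or vehicle before formalin; 20 μL of 5% formalin (w/v in saline) injected SC into the dorsal right hind paw, which carried a glued metal band, after 60 min acclimation in an individual chamber. Flinching counted automatically for 45 min: phase I is the first 5 min, phase II is 15-45 min. Mean ± SEM, n=10-14/group, ANOVA with Dunnett's test.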

Plasma [12] = test: Free plasma concentration in CD-1 mouse at 60 mg/kg, po measured 60 mins post dosage; details: in vivo, 1 h
Mus musculus [13] = test: Antinociceptive activity in CD-1 mouse assessed as reduction in formalin-stimulated paw flinching at 60 mg/kg, po administered 30 mins prior to formalin challenge measured up to 45 mins; type: functional, organism-based; procedure, shortened: as §3
Mus musculus [14] = test: Antinociceptive activity in CD-1 mouse assessed as reduction in formalin-stimulated paw flinching at 60 mg/kg, po administered 30 mins prior to formalin challenge measured up to 5 mins; type: functional, organism-based; procedure, shortened: as §3
[15] = target: T1, Sodium channel protein type 9 subunit alpha; test: Inhibition of Nav1.7 in C57BL/6 mouse DRG neurons assessed as reduction in native TTX-S current amplitude by manual patch clamp electrophysiology assay
[16] = target: T2, Sodium channel protein type 9 subunit alpha; test: Inhibition of recombinant human Nav1.7 expressed in HEK293 cells assessed as reduction in peak inward current at -120 mV holding potential by manual whole-cell patch-clamp assay
Plasma [17] = test: Free plasma concentration in CD-1 mouse at 100 mg/kg, po measured 60 mins post dosage; details: in vivo, 1 h
Mus musculus [18] = test: Antinociceptive activity in CD-1 mouse assessed as reduction in formalin-stimulated paw flinching at 100 mg/kg, po administered 30 mins prior to formalin challenge measured up to 45 mins; type: functional, organism-based; procedure, shortened: as §3
[19] = target: Sodium channel protein type 9 subunit alpha (Rattus norvegicus, UniProt O08562); test: Inhibition of rat Nav1.7 assessed as reduction in peak inward current at -70 mV holding potential measured after 600 secs by manual patch clamp electrophysiology assay; procedure, shortened: as §1
Mus musculus [20] = test: Antinociceptive activity in CD-1 mouse assessed as reduction in formalin-stimulated paw flinching at 100 mg/kg, po administered prior to formalin challenge measured up to 5 mins

Cytochrome P450 3A4, sequence (P08684 whole entry): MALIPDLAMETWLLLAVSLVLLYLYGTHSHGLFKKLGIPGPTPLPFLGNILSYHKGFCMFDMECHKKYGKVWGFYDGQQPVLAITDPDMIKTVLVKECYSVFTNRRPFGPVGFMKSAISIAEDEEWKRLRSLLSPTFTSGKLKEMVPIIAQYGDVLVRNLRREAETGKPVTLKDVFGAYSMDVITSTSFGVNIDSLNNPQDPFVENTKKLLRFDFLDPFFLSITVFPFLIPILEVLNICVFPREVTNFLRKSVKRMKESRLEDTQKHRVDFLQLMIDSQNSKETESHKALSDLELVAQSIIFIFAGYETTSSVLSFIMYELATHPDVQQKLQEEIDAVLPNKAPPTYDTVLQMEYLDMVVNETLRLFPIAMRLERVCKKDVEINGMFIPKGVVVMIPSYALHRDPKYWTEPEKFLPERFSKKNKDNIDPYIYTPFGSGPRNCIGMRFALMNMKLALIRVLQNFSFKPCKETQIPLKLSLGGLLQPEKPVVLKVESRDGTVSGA

Row | IC50 [2] [nM] | Structure (SMILES) | IC50 [8] [nM] | further results
1 | 27 | CN1C(C)(C)CC(Nc2cc(F)c(S(=O)(=O)Nc3nccs3)cc2Cl)CC1(C)C | > 30000 | IC50 (Cytochrome P450 3A4): 20000 nM; IC50 [1]: 30 nM; Papp [3]: 2.3 ×10⁻⁶ cm/s; fraction unbound [4]: 0.23; Papp [5]: 24.1 ×10⁻⁶ cm/s; IC50 [6]: 17 nM; Cp(f) (Plasma [7]): 280 nM; concentration at 1.25 h [9]: 1100 nM; concentration at 1.25 h [10]: 1500 nM
2 | 14 | O=S(=O)(Nc1nccs1)c1cc(Cl)c(NCCC2CCNC2)cc1F (racemic) | > 30000 | –
3 | 186 | O=S(=O)(Nc1nccs1)c1cc(Cl)c(NC[C@H]2CCCN(O)C2)cc1F | – | –
4 | 49 | O=S(=O)(Nc1nccs1)c1cc(Cl)c(NC[C@H]2CCCNC2)cc1F | > 30000 | IC50 (Cytochrome P450 3A4): 20000 nM
5 | 339 | O=S(=O)(Nc1nccs1)c1cc(Cl)c(NCC2CNC2)cc1F | > 30000 | –
6 | 324 | CC(=O)N1CCCC(CNc2cc(F)c(S(=O)(=O)Nc3nccs3)cc2Cl)C1 (racemic) | > 30000 | –
7 | 69 | O=S(=O)(Nc1nccs1)c1cc(Cl)c(NCC2CNCCO2)cc1F (racemic) | > 30000 | IC50 (Cytochrome P450 3A4): 20000 nM
8 | 57 | O=S(=O)(Nc1nccs1)c1cc(Cl)c(NC[C@@H]2CCCNC2)cc1F | – | IC50 (Cytochrome P450 3A4): 20000 nM
9 | 6 | N[C@H]1CC[C@@H](CNc2cc(F)c(S(=O)(=O)Nc3nccs3)cc2Cl)CC1 | 1900 | IC50 [1]: 7.5 nM; IC50 [15]: 6 nM; IC50 [16]: 9400 nM; Cp(f) (Plasma [17]): 320 nM; Activity (Mus musculus [18]): inactive; fraction unbound [4]: 0.08; IC50 [19]: 12.3 nM; IC50 [6]: 4 nM; Activity (Mus musculus [20]): inactive
10 | 207 | O=S(=O)(Nc1nccs1)c1cc(Cl)c(NC[C@@H]2CCCN(O)C2)cc1F | – | –
11 | 264 | CN1CCCC(CNc2cc(F)c(S(=O)(=O)Nc3nccs3)cc2Cl)C1 (racemic) | > 30000 | –

Continued, compound first:

Row | Structure (SMILES) | IC50 [2] [nM] | IC50 [8] [nM] | further results
12 | O=S(=O)(Nc1nccs1)c1cc(Cl)c(NCC2(CN3CCCC3)CC2)cc1F | – | 5100 | IC50 (Cytochrome P450 3A4): 20000 nM; IC50 [1]: 51 nM; Activity (Mus musculus [11]): Active; Papp [3]: 4.7 ×10⁻⁶ cm/s; fraction unbound [4]: 0.2; Papp [5]: 94.9 ×10⁻⁶ cm/s; IC50 [6]: 12 nM; Cp(f) (Plasma [7]): 240 nM; concentration at 1.25 h [9]: 1200 nM; concentration at 1.25 h [10]: 1500 nM
13 | O=S(=O)(Nc1nccs1)c1cc(Cl)c(NCC23CCCN2CCC3)cc1F | – | – | Cp(f) (Plasma [12]): 1270 nM; Activity (Mus musculus [13]): Active; Activity (Mus musculus [14]): inactive
14 | C[C@]1(CCOc2cc(F)c(S(=O)(=O)Nc3ncns3)cc2F)CC[C@H](N)CC1 | 383 | > 30000 | –
15 | N[C@H]1CC[C@@H](CCNc2cc(F)c(S(=O)(=O)Nc3nccs3)cc2Cl)CC1 | – | 4900 | –
16 | C[C@]1(CCOc2cc(F)c(S(=O)(=O)Nc3ncns3)cc2F)CC[C@@H](N)CC1 | 78 | > 30000 | –
17 | N[C@H]1CC[C@H](CNc2cc(F)c(S(=O)(=O)Nc3nccs3)cc2Cl)CC1 | – | > 30000 | –
18 | O=S(=O)(Nc1ncns1)c1cc(F)c(OCC2(c3ccc(Cl)cc3)CCNCC2)cc1F | 900 | – | –
19 | O=S(=O)(Nc1nccs1)c1cc(Cl)c(NCCC2CNC2)cc1F | – | > 30000 | –
20 | O=S(=O)(Nc1ncns1)c1cc(F)c(OCC[C@]2(c3ccccc3)CC[C@H](NC3CC3)CC2)cc1F | – | > 30000 | –
21 | CN[C@H]1CC[C@@](CCOc2cc(F)c(S(=O)(=O)Nc3ncns3)cc2F)(c2ccccc2)CC1 | – | > 30000 | –
22 | O=S(=O)(Nc1nccs1)c1cc(Cl)c(NCCC2CCNCC2)cc1F | – | > 30000 | –
23 | O=S(=O)(Nc1ncns1)c1cc(F)c(OC[C@@H]2CNCC[C@H]2c2ccc(Cl)cc2)cc1F | 2 | – | –
24 | N[C@H]1CC[C@@](CCOc2cc(F)c(S(=O)(=O)Nc3ncns3)cc2F)(c2ccc(Cl)cc2)CC1 | – | > 30000 | –
25 | N[C@H]1CC[C@@](CCOc2cc(F)c(S(=O)(=O)Nc3ncns3)cc2Cl)(c2ccccc2)CC1 | – | > 30000 | –
26 | N[C@H]1CC[C@](CCOc2cc(F)c(S(=O)(=O)Nc3ncns3)cc2Cl)(c2ccccc2)CC1 | – | > 30000 | –
27 | O=S(=O)(Nc1ncns1)c1cc(Cl)c(NCCC2CCCCN2)cc1F (racemic) | 15 | – | –
28 | N[C@H]1CC[C@@H](CNc2cc(F)c(S(=O)(=O)Nc3ncns3)cc2Cl)CC1 | – | 2600 | IC50 (Cytochrome P450 3A4): 2300 nM
29 | O=S(=O)(Nc1ncns1)c1cc(F)c(OCC[C@]2(c3ccccc3)CC[C@@H](NC3CC3)CC2)cc1F | – | > 30000 | –
30 | N[C@H]1CC[C@@](CCNc2cc(F)c(S(=O)(=O)Nc3nccs3)cc2Cl)(c2ccccc2)CC1 | – | > 30000 | IC50 (Cytochrome P450 3A4): 9800 nM
31 | CN[C@H]1CC[C@](CCOc2cc(F)c(S(=O)(=O)Nc3ncns3)cc2F)(c2ccccc2)CC1 | – | > 30000 | –
32 | N[C@H]1CC[C@](CCOc2cc(F)c(S(=O)(=O)Nc3ncns3)cc2F)(c2ccc(Cl)cc2)CC1 | – | > 30000 | –
33 | N[C@H]1CC[C@](CCNc2cc(F)c(S(=O)(=O)Nc3nccs3)cc2Cl)(c2ccccc2)CC1 | – | > 30000 | IC50 (Cytochrome P450 3A4): 6700 nM
34 | CN1CCC(CCNc2cc(F)c(S(=O)(=O)Nc3nccs3)cc2Cl)CC1 | – | > 30000 | –
35 | N[C@H]1CC[C@@](CCOc2cc(F)c(S(=O)(=O)Nc3ncns3)cc2F)(c2ccccc2)CC1 | 473 | > 30000 | –
36 | O=S(=O)(Nc1ncns1)c1cc(F)c(OCCC2(c3ccc(Cl)cc3)CCNCC2)cc1F | 78 | – | –
37 | N[C@H]1CC[C@](CCOc2cc(F)c(S(=O)(=O)Nc3ncns3)cc2F)(c2ccccc2)CC1 | 15 | > 30000 | –
